In ChEMBL document CHEMBL1138288, “2-phenylimidazopyridines, a new series of Golgi compounds with potent antiviral activity” (J Med Chem, 2007) one finds IC50 data, which are given here for ten compounds.

The nature of assay [1]: Inhibition of IgE production in antigen-sensitized BALB/c mouse spleen cells. Type of assay: functional, tissue-based. To be noted: Mus musculus, BALB/c, Spleen.
Another assay relates to Modoc virus. Kind of assay: Antiviral activity against Modoc virus-infected HeLa-H1 cells. The class given is functional, organism-based.
Assay [2] relates to Vesicular stomatitis virus. Kind of assay: Antiviral activity against VSV-infected Vero cells. Type of assay: functional, organism-based.
The test system of another assay is Simian virus 40. Kind of assay: Antiviral activity against SV40-infected Vero cells. The class given is functional, organism-based. To be noted: Betapolyomavirus macacae. In a few lines: (§1)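 Cells were seeded at about 50 000/well and infected 24 h later at MOI 0.1 or less, with drug added alongside. Once infectivity was evident, cells were washed and stained with methylene blue/carbol fuchsin in methanol for 10 min at room temperature.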

In assay [3] the test system is California encephalitis virus. Kind of assay: Antiviral activity against California encephalitis virus-infected Vero cells. The conditions noted are these: California encephalitis virus, Vero. The class given is functional, cell-based.
The subject of a further assay is Murine hepatitis virus. The assay is described as follows: Antiviral activity against mouse hepatitis virus-infected NCTC clone-1469 cells. The conditions noted are these: Murine coronavirus. Type of assay: functional, organism-based. An outline of the steps: as §1
For the next assay, the system named is Enterovirus. The assay is described as follows: Antiviral activity against Rhinovirus-infected HeLa-H1 cells. Type of assay: functional, organism-based. To be noted: Enterovirus, HeLa H1.
The next assay deals with Vaccinia virus. Kind of assay: Antiviral activity against Vaccinia virus-infected Vero cells. The class given is functional, organism-based, Orthopoxvirus vaccinia. To be noted: Orthopoxvirus vaccinia, Vero.
In another assay the test system is Human alphaherpesvirus 2. Kind of assay: Antiviral activity against HSV2-infected Vero cells. Type of assay: functional, organism-based. The conditions noted are these: Human alphaherpesvirus 2, Vero.
A further assay deals with San Angelo virus. The assay is described as follows: Antiviral activity against San Angelo virus-infected Vero cells. Type of assay: functional, organism-based. To be noted: San Angelo virus, Vero.

Molecules are shown by their SMILES. pIC50: −log10 of the molar value.

For orientation: pIC50 means −log10 of the IC50, conventionally taken in molar units. As to `O=C(Nc1ccccn1)c1cc2nc(-c3ccc(NC(=O)C45CC6CC(CC(C6)C4)C5)cc3)[nH]c2cn1`, the pIC50 in assay [1] was 6.92; in the assay with Modoc virus, 6.22; in assay [2], < 5.70; in the assay on Simian virus 40 it was < 5.70; in assay [3], 7.40; in the assay on Murine hepatitis virus, 7.30. In addition, the pIC50 in the assay with Enterovirus is 6.70; with Vaccinia virus it was 5.82; in the assay with Human alphaherpesvirus 2 it was 6.22; with San Angelo virus it was 7.40.
For the compound `O=C(Nc1ccc(-c2nc3cc(NC(=O)C45CC6CC(C4)C(O)C(C6)C5)ncc3[nH]2)cc1)C12CC3CC(CC(C3)C1)C2` (stereo not given), the pIC50 in assay [1] is 9.82; in the assay on Modoc virus it was 7.70; in [2], < 5.70; in the assay with Simian virus 40 it was 6.00; in assay [3], 7.22; with Murine hepatitis virus, 6.70. The pIC50 in the assay on Enterovirus is 7.70; in the assay on Vaccinia virus, 6.40; in the assay on Human alphaherpesvirus 2, 7.05; in the assay with San Angelo virus it was 7.22.
Consider `O=C(Nc1cc2nc(-c3ccc(NC(=O)C45CC6CC(CC(C6)C4)C5)cc3)[nH]c2cn1)c1ccccn1`, for which the pIC50 in [1] is 8.00; in the assay with Modoc virus, 7.22; in [2], 6.00; in the assay on Simian virus 40, < 5.70; in [3], 7.22; with Murine hepatitis virus, 7.22. The pIC50 was 7.22 in the assay with Enterovirus, 6.30 with Vaccinia virus, 7.12 with Human alphaherpesvirus 2 and 7.22 with San Angelo virus.
Consider `O=C(Nc1ccc(-c2nc3cc(C(=O)NC45CC6CC(CC(C6)C4)C5)ncc3[nH]2)cc1)c1ccc(Cl)cc1`, for which the pIC50 in assay [1] is 8.52; in the assay with Modoc virus it was 7.70; in assay [2], < 5.70; in the assay with Simian virus 40, < 5.70; in assay [3], 7.22; in the assay with Murine hepatitis virus, 7.22. The pIC50 was 6.40 in the assay with Enterovirus, 7.40 with Vaccinia virus, 7.70 in the assay on Human alphaherpesvirus 2 and 7.70 in the assay on San Angelo virus.
Take `O=C(Nc1ccc(-c2nc3cc(NC(=O)C4CCCCC4)ccc3[nH]2)cc1)c1ccc(Cl)c(Cl)c1`: the pIC50 in [1] was 8.52; with Modoc virus, 7.70; in assay [2] it was < 5.70; with Simian virus 40, < 5.70; in assay [3], 6.70; with Murine hepatitis virus, 7.70. Also, the pIC50 in the assay with Enterovirus was 6.70; with Vaccinia virus it was 6.22; with Human alphaherpesvirus 2, 7.22; in the assay with San Angelo virus, 7.22.
Turning to `O=C(Nc1ccc(-c2nc3cc(NC(=O)C4CCCCC4)ncc3[nH]2)cc1)C1CCCCC1`, the pIC50 in assay [1] was 8.82; in the assay with Modoc virus it was 8.22; in [2], < 5.70; in the assay with Simian virus 40 it was < 5.70; in assay [3], 7.22; in the assay with Murine hepatitis virus it was 7.82. Further, the pIC50 with Enterovirus is 7.22; in the assay with Vaccinia virus, 7.22; in the assay on Human alphaherpesvirus 2 it was 7.70; in the assay on San Angelo virus, 7.70.
With `CC(=O)OC1CCC(C(=O)Nc2ccc(-c3nc4cc(NC(=O)C5CCC(OC(C)=O)CC5)ccc4[nH]3)cc2)CC1` (stereo not given), the pIC50 was 6.00 in assay [1]; < 6.22 in the assay with Modoc virus; 6.00 in assay [2]; 5.82 in the assay with Simian virus 40; < 5.70 in assay [3]; < 6.22 with Murine hepatitis virus. Further, the pIC50 in the assay with Enterovirus, in the assay on Vaccinia virus, in the assay with Human alphaherpesvirus 2 and in the assay with San Angelo virus was < 5.70 in each case.
As to `O=C(Nc1ccccn1)c1ccc2[nH]c(-c3ccc(NC(=O)C45CC6CC(CC(C6)C4)C5)cc3F)nc2c1`, the pIC50 in assay [1] is 8.00; in the assay with Modoc virus, 7.22; in [2], < 5.70; in the assay on Simian virus 40, < 5.70; in assay [3], 6.70; with Murine hepatitis virus, 7.22. In addition, the pIC50 with Enterovirus is 6.40; with Vaccinia virus, 6.22; in the assay on Human alphaherpesvirus 2, 6.82; in the assay with San Angelo virus it was 6.70.
On to `O=C(Nc1ccc(-c2nc3cc(NC(=O)C4CCCCC4)ccc3[nH]2)cc1)C1CCCCC1`, for which the pIC50 in assay [1] is 8.30; in the assay with Modoc virus, 7.30; in [2], 6.00; in the assay on Simian virus 40, 6.00; in [3] it was 6.70; with Murine hepatitis virus it was 7.70. Besides, the negative-log IC50 (pIC50) with Enterovirus was 6.80; in the assay on Vaccinia virus, 6.70; in the assay with Human alphaherpesvirus 2, 6.77; in the assay on San Angelo virus it was 6.70.
Take `O=C(NC12CC3CC(CC(C3)C1)C2)c1ccc2[nH]c(-c3ccc(NC(=O)C45CC6CC(CC(C6)C4)C5)cc3)nc2c1`: the pIC50 in [1] is 8.30; with Modoc virus, 7.22; in assay [2], < 5.70; with Simian virus 40, < 5.70; in [3] it was 7.22; in the assay with Murine hepatitis virus, 7.70. In addition, the pIC50 was 7.70 in the assay with Enterovirus, 6.22 with Vaccinia virus, 7.40 in the assay with Human alphaherpesvirus 2 and 7.70 in the assay with San Angelo virus.
